ChEMBL document CHEMBL4699504, “7-Hydroxycoumarins Are Affinity-Based Fluorescent Probes for Competitive Binding Studies of Macrophage Migration Inhibitory Factor” (J Med Chem, 2020)
Converted amounts (≈) assume the structure as drawn. The source made the active and inactive calls. The calls are words filed in the database; no cut-off is given here.

What was measured:
[1] = target: T1, Macrophage migration inhibitory factor (Homo sapiens, UniProt P14174); experiment: Binding affinity to C-terminal His-tagged recombinant human MIF expressed in Escherichia coli BL21 (DE3) at 100 nM by fluorescence assay
T1 sequence (P14174 whole entry): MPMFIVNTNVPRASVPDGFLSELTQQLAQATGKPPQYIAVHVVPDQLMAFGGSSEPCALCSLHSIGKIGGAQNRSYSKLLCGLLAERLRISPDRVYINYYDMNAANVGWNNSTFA
In short: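 Fluorescent indicator displacement in PBS pH 7.4. Compound preincubated with MIF 10 min at RT, then 7-hydroxycoumarin indicator added for another 10 min at RT. Final MIF 100 nM, indicator 50 nM, DMSO 2.5%. Fluorescence read at Ex/Em 355/455 nm. EC50 for fluorescence recovery from nonlinear fit, converted to Kd with a displacement equation using indicator KS. Three independent experiments.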

[2] = target: T1, Macrophage migration inhibitory factor; experiment: Inhibition of C-terminal His-tagged recombinant human MIF expressed in Escherichia coli BL21 (DE3) using 4-HPP as substrate preincubated for 10 mins followed by substrate addition by UV absorption spectrum analysis
[3] = target: T1, Macrophage migration inhibitory factor; experiment: Displacement of 4'-(7-Hydroxy-2-oxo-2H-chromen-3-yl)-[1,1'-biphenyl]-4-carboxylic acid from C-terminal His-tagged recombinant human MIF expressed in Escherichia coli BL21 (DE3) preincubated for 10 mins followed by probe addition and measured after 10 mins by fluorescence assay
[4] = target: T2, Macrophage migration inhibitory factor (Homo sapiens) (UniProt P14174); experiment: Binding affinity to C-terminal His-tagged recombinant human MIF expressed in Escherichia coli BL21 (DE3) assessed as inhibition of MIF interaction with MBP-fused human CD74 up to 50 uM preincubated for 10 mins with CD74 followed by MIF addition and measured after 30 mins by ELISA; conditions: dose microM <=50, time 40.0 min
T2 sequence (whole entry): T1 sequence (P14174 whole entry)
In short: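 MIF (250 nM) coated on plates overnight at 4 °C, then blocked with 2% BSA for 1 h at RT. Inhibitor in DMSO premixed 10 min at RT with MBP–sCD74 (final 500 nM sCD74; inhibitor 1–100 μM), then added to wells for 30 min at RT. Bound sCD74 detected with rabbit anti-CD74 pAb and goat anti-rabbit HRP. No-inhibitor signal set to 100%, no-sCD74 signal to 0%. n = 3.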

[5] = target: T1, Macrophage migration inhibitory factor; experiment: Binding affinity to C-terminal His-tagged recombinant human MIF expressed in Escherichia coli BL21 (DE3) at 200 nM by fluorescence assay
In short: (§1)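 Equal volumes of fluorophore (diluted from 10 mM DMSO stock to 200 nM in PBS pH 7.4) and MIF dilution series (16–8000 nM) mixed, 10 min at room temperature; fluorescence read at Ex/Em 340/460 nm or 355/455 nm; KS from hyperbolic fit of specific binding curve; n = 3.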

[6] = target: T2, Macrophage migration inhibitory factor (Homo sapiens); experiment: Binding affinity to C-terminal His-tagged recombinant human MIF expressed in Escherichia coli BL21 (DE3) assessed as fluorescence quenching at 50 nM by fluorescence assay; in short: as §1
Albumin = Albumin (Bos taurus, UniProt P02769); experiment: Binding affinity to bovine serum albumin assessed as fluorescence quenching at 50 nM by fluorescence assay; type: ADME; conditions: cattle, isolated protein, 0.05 µM
In short: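 Control for non-specific quenching: 50 nM fluorophore titrated with BSA (up to 800 nM) in PBS pH 7.4, fluorescence intensity compared against MIF titration.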

[7] = target: T2, Macrophage migration inhibitory factor (Homo sapiens); experiment: Competitive inhibition of C-terminal His-tagged recombinant human MIF expressed in Escherichia coli BL21 (DE3) up to 50 nM using varying levels of 4-HPP as substrate preincubated for 10 mins followed by substrate addition by Lineweaver-burk plot analysis; conditions: dose nM <=50, time 10.0 min
[8] = Half life of compound in pH 7.4 PBS buffer at 100 nM; type: physicochemical; conditions: pH 7.4, 0.1 µM
In short: (§2)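 Fluorescence lifetime of 100 nM fluorophore in 1 mL PBS pH 7.4, measured alone or with 500 nM MIF.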

[9] = Half life of compound in pH 7.4 PBS buffer at 100 nM in presence of MIF; type: physicochemical; conditions: pH 7.4, 0.1 µM; in short: as §2
[10] = target: T2, Macrophage migration inhibitory factor (Homo sapiens); experiment: Binding affinity to C-terminal His-tagged recombinant human MIF expressed in Escherichia coli BL21 (DE3) assessed as fluorescence quenching at 50 nM in presence of CuSO4 by fluorescence assay
In short: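 Indicator displacement setup (100 nM MIF, 50 nM fluorophore, PBS pH 7.4) run with Cu2+ ions up to 200 μM; fluorescence read at Ex/Em 355/455 nm.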

[11] = target: T2, Macrophage migration inhibitory factor (Homo sapiens); experiment: (§3) Binding affinity to C-terminal His-tagged recombinant human MIF expressed in Escherichia coli BL21 (DE3) assessed as inhibition of MIF interaction with MBP-fused human CD74 preincubated for 10 mins with CD74 followed by MIF addition and measured after 30 mins by ELISA; conditions: time 40.0 min
In short: (§4)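 MIF (250 nM, 100 μL) coated overnight at 4 °C, blocked 1 h with 2% BSA; inhibitor (1–100 μM) premixed 10 min with 500 nM MBP–sCD74, added 30 min at room temperature; bound sCD74 detected with rabbit anti-CD74 then HRP anti-rabbit, 30 min each; DMSO = 100%, no sCD74 = 0%; mean ± SD, n = 3.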

[12] = target: T1, Macrophage migration inhibitory factor; experiment: as §3; in short: as §4
A549 [13] = experiment: Toxicity in human A549 cells assessed as reduction in cell viability up to 20 uM measured after 24 hrs by MTS assay; type: cell-based; conditions: a549, 24 h
In short: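 A549 cells treated 24 h; viability read by MTS assay.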

A549 [14] = experiment: Inhibition of colony formation in human A549 cells at 2.5 to 10 uM incubated for 10 days by crystal violet staining based assay; type: functional, cell-based; conditions: dose microM 2.5-10, time 10.0 day
In short: (§5)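 A549 seeded at 100 cells/well in RPMI with 10% FBS, overnight, then treated 10 days (0.2% DMSO final); fixed 4% paraformaldehyde, stained 0.5% crystal violet; colonies (>50 cells) counted vs 0.2% DMSO control; three independent experiments.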

[15] = target: T2, Macrophage migration inhibitory factor (Homo sapiens); experiment: Inhibition of MIF (unknown origin) cultured in human A549 cells assessed as reduction in MIF-induced ERk phosphorylation at 10 uM preincubated with MIF for 10 mins followed by cell addition and measured after 10 mins by Western blot analysis; type: cell-based; conditions: time 20.0 min
In short: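 A549 (2 × 10^5/well) cultured overnight; 150 ng/mL endotoxin-free MIF preincubated 10 min with compound, then applied to cells 10 min at 37 °C (0.2% DMSO); lysates (30 μg protein) blotted; pERK/GAPDH ratio; four independent experiments.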

[16] = Solubility of compound in pH 7.4 phosphate buffer; type: physicochemical
In short: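 Solubility measured in PBS pH 7.4.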

[17] = target: T2, Macrophage migration inhibitory factor (Homo sapiens); experiment: Inhibition of C-terminal His-tagged recombinant human MIF expressed in Escherichia coli BL21 (DE3) at 25 uM using 4-HPP as substrate preincubated for 10 mins followed by substrate addition by UV absorption spectrum analysis relative to control
[18] = target: T2, Macrophage migration inhibitory factor (Homo sapiens); experiment: Binding affinity to C-terminal His-tagged recombinant human MIF expressed in Escherichia coli BL21 (DE3) assessed as fluorescence quenching at 200 nM by fluorescence assay; in short: as §1
[19] = Absorption property of the compound in pH 7.4 PBS buffer assessed as maximum absorption wavelength at 100 uM by UV-vis spectra analysis; type: physicochemical; conditions: pH 7.4, 100 µM
In short: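 UV absorption spectra recorded at 100 μM compound in PBS pH 7.4 containing 5% (v/v) DMSO on a plate reader; wavelength of maximum absorbance taken.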

[20] = target: T2, Macrophage migration inhibitory factor (Homo sapiens); experiment: Binding affinity to C-terminal His-tagged recombinant human MIF expressed in Escherichia coli BL21 (DE3) at 100 nM in presence of 3-(3,4-Dimethoxyphenyl)-7-hydroxy-3,4-dihydro-2Hbenzo[e][1,3]oxazin-2-one by fluorescence assay
[21] = Emission property of the compound in pH 7.4 PBS buffer assessed as maximum emission wavelength at 200 nm by fluorescence spectra analysis; conditions: pH 7.4, 200 nM
A549 [22] = experiment: Inhibition of colony formation in human A549 cells at 100 uM incubated for 10 days by crystal violet staining based assay; type: functional, cell-based; conditions: time 10.0 day; in short: as §5

COc1ccc(N2Cc3ccc(O)cc3OC2=O)cc1OC
Kd [1]: 156 nM | Ki [2]: 100 nM | Kd [3]: 110 nM | inhibition [4]: inactive

O=C(O)c1ccc(-c2ccc(-c3cc4ccc(O)cc4oc3=O)cc2)cc1
Kd [5]: 16 nM | Ks [6]: 16 nM | Activity (Albumin): Not Active | inhibition [7]: Active | t1/2 [8]: 4.2 nanoseconds | t1/2 [9]: 4 nanoseconds | Activity [10]: Active | inhibition [11]: Dose-dependent effect | IC50 [12]: 36000 nM | Activity (A549 [13]): Non-Toxic | inhibition (A549 [14]): Active | inhibition [15]: Active | solubility ([16]; buffer): 18.8 µg/mL (≈ 52.5 µM)

O=C(Nc1ccccc1)c1cc2ccc(O)cc2oc1=O
inhibition [17]: 11%

COc1ccc(-c2cc3ccc(O)cc3oc2=O)cc1
Kd [1]: 390 nM | Activity [18]: Active | Activity [19]: 340 nm | IC50 [2]: 560 nM | Activity [20]: inactive | Activity [21]: 460 nm

COC(=O)CC1CC(c2ccc(O)cc2)=NO1 (stereo not given)
inhibition [4]: inactive | inhibition (A549 [22]): Active

O=c1oc2cc(O)ccc2cc1-c1ccccc1Cl
IC50 [2]: 19100 nM | Ki [2]: 12700 nM

O=c1oc2cc(O)ccc2cc1-c1ccc(I)cc1
IC50 [2]: 720 nM | Ki [2]: 480 nM

O=c1oc2cc(O)ccc2cc1-c1ccc2ccccc2c1
IC50 [2]: 2190 nM | Ki [2]: 1460 nM

O=C(NCc1ccccc1)c1cc2ccc(O)cc2oc1=O
inhibition [17]: 12%

O=C(NCc1cn(-c2ccc(O)c(F)c2)nn1)c1cc2cc(Cl)ccc2[nH]1
Kd [3]: 1400 nM | solubility ([16]; phosphate buffer): 10.8 µg/mL (≈ 28 µM)

Oc1ccc(-n2cc(-c3ccccn3)nn2)cc1
Kd [3]: 4000 nM

COc1cccc(-c2cc3ccc(O)cc3oc2=O)c1
IC50 [2]: 1850 nM | Ki [2]: 1230 nM

Oc1ccc(-n2cc(-c3cc4ccccc4cn3)nn2)cc1
Ki [2]: 440 nM | Kd [3]: 470 nM | solubility ([16]; phosphate buffer): 2.2 µg/mL (≈ 7.63 µM)

O=c1oc2cc(O)ccc2cc1-c1ccc(Br)cc1
IC50 [2]: 470 nM | Ki [2]: 310 nM

Cc1ccc(-c2cc3ccc(O)cc3oc2=O)cc1
IC50 [2]: 690 nM | Ki [2]: 460 nM

O=C(NCc1cn(-c2ccc(O)c(F)c2)nn1)c1cc2ccccc2[nH]1
Kd [3]: 4400 nM

COc1ccccc1-c1cc2ccc(O)cc2oc1=O
IC50 [2]: 2780 nM | Ki [2]: 1850 nM

O=c1oc2cc(O)ccc2cc1-c1ccccc1
IC50 [2]: 1760 nM | Ki [2]: 1170 nM

O=c1oc2cc(O)ccc2cc1-c1ccc(F)cc1
IC50 [2]: 2540 nM | Ki [2]: 1690 nM

CCOC(=O)c1cc2ccc(O)cc2oc1=O
IC50 [2]: 18600 nM | Ki [2]: 12400 nM

COc1ccc(C(=O)N/N=C/c2ccc(O)c(F)c2)cc1
Ki [2]: 8000 nM | Kd [3]: 5600 nM

O=c1oc2cc(O)ccc2cc1-c1ccc(Cl)cc1
IC50 [2]: 920 nM | Ki [2]: 610 nM

O=c1oc2cc(O)ccc2cc1-c1cccc(Cl)c1
IC50 [2]: 1930 nM | Ki [2]: 1290 nM
